This note sets out measurements from PubChem BioAssay.

This is one part of the list. Calls of active or inactive are those of the source.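 How the source made its calls, unless noted: active means mean of duplicate thallium-flux fluorescence ratios in parental host cells more than 5 SD below the buffer control mean (cut at about 0.38 in these data); inactive means the rest.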

Chain of Potassium voltage-gated channel subfamily KQT member 1 (Homo sapiens) (P51787 whole entry, looked up): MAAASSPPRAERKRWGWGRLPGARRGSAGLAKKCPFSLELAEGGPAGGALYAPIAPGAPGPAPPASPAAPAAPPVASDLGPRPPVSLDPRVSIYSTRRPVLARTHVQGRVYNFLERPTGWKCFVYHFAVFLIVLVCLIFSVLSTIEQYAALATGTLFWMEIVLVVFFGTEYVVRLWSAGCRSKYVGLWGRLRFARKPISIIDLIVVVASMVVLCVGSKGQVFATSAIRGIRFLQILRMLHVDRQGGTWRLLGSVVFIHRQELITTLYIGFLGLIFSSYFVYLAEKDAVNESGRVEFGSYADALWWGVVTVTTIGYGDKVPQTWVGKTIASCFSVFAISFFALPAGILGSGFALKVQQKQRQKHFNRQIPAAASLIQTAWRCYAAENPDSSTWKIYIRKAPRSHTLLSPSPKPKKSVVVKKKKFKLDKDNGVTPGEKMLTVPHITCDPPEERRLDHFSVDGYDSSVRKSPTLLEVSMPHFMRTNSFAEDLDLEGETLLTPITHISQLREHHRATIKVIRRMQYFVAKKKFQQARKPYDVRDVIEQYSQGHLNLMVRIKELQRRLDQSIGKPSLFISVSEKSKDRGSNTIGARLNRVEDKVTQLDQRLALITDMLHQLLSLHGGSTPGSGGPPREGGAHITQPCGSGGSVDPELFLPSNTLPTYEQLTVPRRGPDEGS

One test concerns the target Potassium voltage-gated channel subfamily KQT member 1 (Homo sapiens) (UniProt P51787). Nature of the test: blockers of human KCNQ1 channel – cell-based, Tl flux, duplicate, confirmation (AID 588353;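 active means primary screen active, with duplicate mean exceeding buffer control mean plus 3 SD of buffer wells, cut at about 28% in these data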;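 further: 0% = buffer control ratio and 100% = XE991 inhibitor control ratio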). The note with it: KCNQ1 cell line, FluxOR thallium flux fluorescence; at 10 µM; active compounds read high. The essentials:
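Assay system – KCNQ1 CHO cells · Probe or stimulus – Tl2SO4 plus K2SO4 stimulus, each 12.5 mM in 5x stock · Times – dye loading 90 min, compound 20 min, both room temperature · Signal – kinetic FluxOR thallium-sensitive dye fluorescence, 10 s baseline, 110 s post-stimulus · Measure – percent inhibition of fluorescence change ratio, scaled buffer to XE991 · Repeats – duplicate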
With `Cc1ccc2nc(C)c3c(c2c1)N(c1ccccc1)CC3`, the inhibition was 46% (active).

Turning to `FC(F)(F)c1cccc(NC(=S)Nc2cccc(Cl)c2)c1`, the inhibition is 112% (active).

`S=C(NCc1ccc(Cl)cc1)NC12CC3CC(CC(C3)C1)C2`: the inhibition is 143% (active).

In the case of `CCc1ccc(-c2nn(-c3ccccc3)cc2CSC(=N)N)cc1`, the inhibition is 126% (active).

For `CC(=O)N(C1=C(Cl)C(=O)c2ccccc2C1=O)c1ccc(C(=O)O)cc1`, the inhibition is 158% (active).

Tested on in a further test: not listed separately
Nature of the test: nonspecific activity in CHO-K1 cells without KCNQ1 – parental CHO cells, Tl flux, counter-screen for KCNQ1 inhibitor project (AID 588366).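 Further: ratio is peak minus minimum fluorescence divided by baseline fluorescence; actives read low.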 The note with it: parental CHO-K1, FluxOR thallium flux fluorescence ratio; at 10 µM; active compounds read low; zero means no signal rise above baseline. In short, it runs like this:
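System: parental CHO-K1 cells lacking KCNQ1 channel expression. Probe or stimulus: depolarizing K2SO4 plus Tl2SO4 stimulus, each 12.5 mM in 5x stock. Times: 90 min dye load, 20 min compound, room temperature. Measured by: real-time thallium-sensitive FluxOR dye fluorescence reading. Read-out: baseline-normalized fluorescence amplitude ratio, averaged over duplicates. Repeats: duplicates.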
With `Cc1ccc2nc(C)c3c(c2c1)N(c1ccccc1)CC3`, the fluorescence ratio (Tl flux) is 0.419 (inactive).

On to `FC(F)(F)c1cccc(NC(=S)Nc2cccc(Cl)c2)c1`, for which the fluorescence ratio (Tl flux) was 0.527 (inactive).

`S=C(NCc1ccc(Cl)cc1)NC12CC3CC(CC(C3)C1)C2`: the fluorescence ratio (Tl flux) is 0.521 (inactive).

For the compound `CCc1ccc(-c2nn(-c3ccccc3)cc2CSC(=N)N)cc1`, the fluorescence ratio (Tl flux) is 0.302 (active).

Take `CC(=O)N(C1=C(Cl)C(=O)c2ccccc2C1=O)c1ccc(C(=O)O)cc1`: the fluorescence ratio (Tl flux) was 0.205 (active).

The term inhibition denotes the drop in the measured response relative to a control, in per cent.
